# Only some compounds are listed: those with a hit (about 6.5% of all), similar ones and a draw of the others.
# Ecoli tolC = E. coli tolC mutant growth inhibition; growth inhibition, % at 10 µM (by protocol); E. coli BW25113 tolC mutant growth, OD615; 2.2% of 65,000 active; AID 573;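 active = growth inhibition at or above a cutoff equal to the mean over every tested compound plus 3 SD, cut at about 60% in these data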;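 note: growth measured after 20 h incubation at 37 °C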
#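 Doses: one dose of 10 µM final / Material: E. coli BW25113 ΔtolC::kan, tolC deletion mutant strain / Buffer or medium: LB with kanamycin 50 µg/mL / Evaluation: percent growth inhibition / Detection: optical density read at 615 nm / Incubation: 37 °C, 20 h exposure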
# E coli WT exp = growth inhibitors of E. coli BW25113 wild type; growth inhibition, % at 100 µM; 0.15% of 98,000 active; OD600 absorbance;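 active = growth inhibition above about 50% at one test dose, limit read from the data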;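 note: growth measured after 20 h incubation at 37 °C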
# PostGolgi ctrl = yeast control strain growth, post-Golgi counter-screen | AID 738 | 5% of 98,000 active | inhibition, % at 10 µM | efflux-deficient yeast background strain, growth absorbance A615, 16 h
# Candida biofilm = kills Candida albicans biofilms; inhibition, % at 6 µM; C. albicans biofilm + clotrimazole, Alamar Blue; 0.14% of 85,000 active;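 active = inhibition above 20%; inactive = inhibition below 20%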;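 note: preformed 24 hr biofilms exposed to compound for 48 hr; 0% = biofilm without compound and 100% = blank killed by clotrimazole plus chlorhexidine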
# Pyk2 oligo antag = antagonists of human Pyk2 oligomerization. Q14289. Q293 cells, Pyk2 FERM NanoBiT luminescence; active compounds read low. z-score (the deposit names both 25 µM and 10 µM). 0.83% of 99,000 active. AID 1347419;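 active = Z-score of -3 or lower, scaled per plate to the spread of control and sample wells; inactive = z-score above -3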;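 note: negative z-score means lost luminescence so less FERM oligomerization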
# Target sequence (Q14289 whole entry, looked up): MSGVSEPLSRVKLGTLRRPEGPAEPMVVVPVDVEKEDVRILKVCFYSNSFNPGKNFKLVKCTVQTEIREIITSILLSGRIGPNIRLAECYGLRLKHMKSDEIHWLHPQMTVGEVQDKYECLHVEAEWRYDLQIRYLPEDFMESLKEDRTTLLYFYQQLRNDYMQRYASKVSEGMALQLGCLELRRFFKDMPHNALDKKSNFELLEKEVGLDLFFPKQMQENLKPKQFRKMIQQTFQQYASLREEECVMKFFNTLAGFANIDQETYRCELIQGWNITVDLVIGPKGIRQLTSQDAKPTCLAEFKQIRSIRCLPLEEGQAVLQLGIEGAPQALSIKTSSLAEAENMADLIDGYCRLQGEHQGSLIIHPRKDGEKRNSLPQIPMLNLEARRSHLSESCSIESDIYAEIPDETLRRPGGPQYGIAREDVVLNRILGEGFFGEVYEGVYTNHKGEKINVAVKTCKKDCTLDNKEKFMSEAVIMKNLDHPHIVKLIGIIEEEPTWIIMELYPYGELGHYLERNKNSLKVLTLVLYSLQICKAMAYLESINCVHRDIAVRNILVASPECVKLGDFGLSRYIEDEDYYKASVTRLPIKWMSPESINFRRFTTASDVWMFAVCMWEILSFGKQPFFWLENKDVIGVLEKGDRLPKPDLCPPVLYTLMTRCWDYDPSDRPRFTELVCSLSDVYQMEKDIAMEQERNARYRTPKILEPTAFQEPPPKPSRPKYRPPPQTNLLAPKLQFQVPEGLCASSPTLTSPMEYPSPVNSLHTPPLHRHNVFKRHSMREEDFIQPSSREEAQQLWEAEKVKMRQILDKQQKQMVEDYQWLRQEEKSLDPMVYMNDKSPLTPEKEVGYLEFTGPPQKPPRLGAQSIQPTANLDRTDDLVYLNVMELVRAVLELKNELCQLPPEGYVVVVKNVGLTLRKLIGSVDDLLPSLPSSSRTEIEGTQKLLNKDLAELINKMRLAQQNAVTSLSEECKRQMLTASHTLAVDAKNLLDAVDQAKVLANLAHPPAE
# PostGolgi yeast = growth inhibition of a yeast mutant, post-Golgi transport screen. post-Golgi transport phenotypic cell assay. inhibition, % at 10 µM. 0.9% of 98,000 active. AID 739;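 note: yeast cells grown in 1536-well plates; yeast grown about 18 h at 30C before absorbance read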
# An asterisk follows results filed as active; x = no result shown. Cut-off read from the data, not from the text of the source, unless noted: active = inhibition above about 30%; inactive = the rest.
SMILES,Ecoli tolC,E coli WT exp,PostGolgi ctrl,Candida biofilm,Pyk2 oligo antag,PostGolgi yeast
CCOP(=O)(OCC)C(c1ccccc1)N(C)C=O (configuration not stated),x,2.0,1.1,x,0.85,-12.2
CCn1c(O)c(C=Nc2ccc(N3CCOCC3)c(Br)c2)c(=O)n(CC)c1=S,x,-5.0,37.5*,x,-0.18,1.0
O=C1C2CCCN2C(c2cccnc2)N1c1ccc(Cl)c(Cl)c1 (configuration not stated),2.2,24.0,-4.9,0.6,-3.12*,1.7
COc1cc2[nH]c(=O)n(-c3cccc(Cl)c3)c(=O)c2cc1OC,11.8,-6.0,16.8,5.4,2.02,-11.2
O=c1[nH]c(=O)n(CCC2=CCCCC2)c(O)c1C=NCc1cccnc1,-10.7,-15.0,8.3,7.3,-3.19*,-4.3
CC(C)c1ccc(N2C(=O)NC(=O)/C(=C\c3cnc(-c4ccccc4)nc3)C2=O)cc1,x,5.0,-3.4,x,0.8,4.8
CCN1/C(=C\C=C\C2=[N+](CC)c3ccccc3C2(C)C)C(C)(C)c2ccccc21,x,55.0*,96.0*,-12.9,-3.37*,99.2*
CN1C(=O)/C(=C/c2cccn2-c2ccc3ccccc3c2)C(=O)NC1=S,x,-13.0,4.2,x,-0.39,97.8*
CCCOC(=O)c1c(N)n(Cc2cccs2)c2nc3ccccc3nc12,x,-9.0,47.6*,0.4,-1.48,1.6
O=c1c2ccccc2nc(-c2ccc(-c3ccccc3)cc2)n1-c1ccncc1,x,-6.0,85.9*,x,-1.91,100.5*
O=C(Nc1ccc2c(c1)OCO2)c1cn(Cc2ccc(F)cc2)nn1,6.5,-1.0,11.5,4.4,0.68,5.4
CC(C)C1(C)N=C(c2ncccc2C(=O)O)NC1=O (configuration not stated),x,4.0,9.8,x,-0.08,-8.2
O=C(Cn1cnc2sc3c(c2c1=O)CCCC3)NCCC(=O)N1CCC2(CC1)OCCO2,-3.1,8.0,-3.0,7.2,-0.31,-5.6
O=C(NCC(c1cccnc1)N1CCN(c2ccc(F)cc2)CC1)Oc1ccccc1 (configuration not stated),5.2,x,x,2.5,0.46,x
CC1=CC(=O)C2=C(C)CC(O)C3C(C)C(=O)OC3C12 (configuration not stated),-19.4,6.0,-3.0,2.5,-0.51,-6.4
Cc1cc(N2C(=O)C3CCCN3C2c2sccc2C)no1 (configuration not stated),-25.5,0.0,-5.1,5.8,0.28,35.8*
Cc1ccc(NC(=O)CN2C(=O)CN=C(c3ccccc3)c3cc(Cl)ccc32)cc1,x,-9.0,45.9*,4.6,x,0.2
Cc1cc(N2C(=O)C3CCCN3C2c2cccc(Cl)c2)no1 (configuration not stated),-23.2,-8.0,-2.8,5.5,0.24,-4.0
O=P(Nc1ccccc1Cl)(c1ccccc1)c1nc2c(s1)CCCC2 (configuration not stated),x,10.0,33.3*,x,-1.55,8.1
CC(c1ccccc1F)n1cc(C(=O)Nc2ccc3nc[nH]c3c2)nn1 (configuration not stated),-11.1,2.0,30.4*,6.5,0.55,-3.1
CC(C(=O)Nc1ccc(Br)cc1C(=O)c1ccccc1)N1CCOCC1 (configuration not stated),x,-5.0,0.7,-0.6,-0.58,-2.9
Cc1ccc(Cn2nnnc2CN2CCC(n3nnc4cc(C(F)(F)F)ccc43)CC2)cc1,59.8,-2.0,62.3*,6.7,-0.59,11.7
O=C1CC(C(=O)N2CCC3(CC2)OCCO3)CN1CCc1ccccc1 (configuration not stated),-12.7,2.0,31.6*,5.4,-0.62,-4.2
CCN(c1ccc(C(O)(C(=O)OC)C(F)(F)F)cc1)S(=O)(=O)c1ccccc1 (configuration not stated),18.5,0.0,-4.7,0.6,-1.49,4.3
CCOC(=O)C(O)(c1ccc(N(CC)S(=O)(=O)c2ccccc2)cc1)C(F)(F)F (configuration not stated),52.5,-2.0,38.5*,x,-1.67,5.0
SMILES,Ecoli tolC,E coli WT exp,PostGolgi ctrl,Candida biofilm,Pyk2 oligo antag,PostGolgi yeast
NP(=O)(OCC(F)(F)F)Oc1ccc(Cl)cc1 (configuration not stated),x,x,x,x,0.49,x
FC(F)(F)c1ccc2c(c1)nnn2C1CCN(Cc2nnnn2Cc2ccccc2)CC1,63.5*,-26.0,14.1,6.7,-0.94,4.4
COc1cc2[nH]c(=O)n(-c3ccccc3)c(=O)c2cc1OC,-14.9,-10.0,0.8,-6.0,-0.13,31.2*
CCOC(=O)c1c(N)n(Cc2ccco2)c2nc3ccccc3nc12,7.6,7.0,47.1*,0.4,0.02,10.9
O=P(Nc1c(Cl)cccc1Cl)(c1ccccc1)c1nc2c(s1)CCCC2 (configuration not stated),x,5.0,14.5,2.4,-0.66,-4.6
CCCCC1(CCCC)C(=O)NC(=Nc2cccc(C)c2)NC1=O,x,5.0,6.8,-1.2,-2.06,46.7*
CC(C)=CCC12CN3CCN(CC(C3)C1=O)C2,-14.0,2.0,-11.9,3.2,0.27,-7.7
O=C(CCCN1CCC2(CC1)C(=O)NCN2c1ccccc1)c1ccc(F)cc1,7.8,x,x,7.4,x,x
O=C(C1CC(=O)N(C2CCCCC2)C1)N1CCC2(CC1)OCCO2 (configuration not stated),-7.6,-1.0,4.0,3.6,-1.01,21.1
COCCn1c(-c2ccccc2)cc(C(=O)O)c1C,x,x,x,8.4,0.74,x
O=C(CCN1C(=O)COc2ccccc21)N1CCC2(CC1)OCCO2,-5.9,-1.0,-6.0,5.5,0.12,-2.4
O=c1[nH]c(=S)n(CCC2=CCCCC2)c(O)c1C=NC1CCN(Cc2ccccc2)CC1,x,-2.0,94.0*,x,1.1,37.4*
CC(C)C12CN3CCN(CC(C3)C1O)C2 (configuration not stated),-16.7,-1.0,12.2,-2.2,0.51,-0.2
Cc1cc(C)cc(N2C(=O)NC(=O)/C(=C\c3cccn3-c3ccc(Cl)cc3)C2=O)c1,x,-8.0,-2.4,x,-3.22*,4.4

# From PubChem BioAssay
